Assay results: ChEMBL document CHEMBL4130514, “Sporothriolide-Related Compounds from the Fungus Hypoxylon monticulosum CLL-205 Isolated from a Sphaerocladina Sponge from the Tahiti Coast” (J Nat Prod, 2017)
The source made the active and inactive calls. No cut-off for these calls is given here.

What was measured:
MCF7 = test: Antiproliferative activity against human MCF7 cells after 72 hrs by MTT assay; assay type: functional, cell-based
Outline: (§1)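 Tetrazolium colorimetric proliferation assay in HCT-116 (colon carcinoma), PC-3 (prostate) and MCF-7 (breast) cells grown in DMEM with 10% fetal calf serum plus penicillin, streptomycin and fungizone. After 24 h growth, cells were treated with compounds from 100 μM to 10 nM, given in DMSO at 1% to 3% final. MTS was added at 72 h and absorbance was read at 490 nm against untreated cells. IC50 was determined from separate duplicate experiments.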

PC-3 = test: Antiproliferative activity against human PC3 cells after 72 hrs by MTT assay; assay type: functional, cell-based; outline: as §1
Escherichia coli = test: Antibacterial activity against Escherichia coli; assay type: functional, organism-based
Bacillus subtilis = test: Antibacterial activity against Bacillus subtilis; assay type: functional, organism-based
Micrococcus luteus = test: Antibacterial activity against Micrococcus luteus; assay type: functional, organism-based
HCT-116 = test: Antiproliferative activity against human HCT116 cells after 72 hrs by MTT assay; assay type: functional, cell-based; conditions: for IC50: HCT-116, 72 h; outline: as §1
[1] = Inhibition of hyaluronidase (unknown origin); set-up: species or system Homo sapiens

Row | Compound | IC50 (MCF7; MCF7, 72 h) [µM] | IC50 (PC-3; PC-3, 72 h) [µM] | Activity (Escherichia coli) | Activity (Bacillus subtilis) | Activity (Micrococcus luteus) | IC50 (HCT-116) [µM] | Activity (MCF7) | Activity (PC-3) | Activity (HCT-116) | IC50 [1] [µM]
1 | C=C1C(=O)O[C@@H]2[C@H]1C(=O)O[C@@H]2CCCCCC | 4 | 6.4 | inactive | inactive | inactive | 7.1 | – | – | – | –
2 | C=C(C(=O)O)[C@H]1C[C@@H](CCCCCC)OC1=O | – | – | inactive | inactive | inactive | 18 | – | – | – | –
3 | CCCCCC[C@H]1OC(=O)[C@@H]2[C@H]1OC(=O)[C@]21CCC=C[C@H]1/C=C/[C@@H]1O[C@H](C)C[C@@H]1O | – | – | inactive | inactive | inactive | – | inactive | inactive | inactive | 300
4 | CC1(C)[C@@H](O[C@H]2O[C@H](C(=O)O)[C@@H](O)[C@H](O)[C@H]2O[C@@H]2O[C@H](C(=O)O)[C@@H](O)[C@H](O)[C@H]2O)CC[C@]2(C)[C@H]3C(=O)C=C4[C@@H]5C[C@@](C)(C(=O)O)CC[C@]5(C)CC[C@@]4(C)[C@]3(C)CC[C@@H]12 [GLYCYRRHIZIN] | – | – | – | – | – | – | – | – | – | 320
